Experiments:
[1] = Inhibition of Yersinia pestis YopH expressed in Escherichia coli
In short: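 GST-YopH was purified on glutathione-Sepharose and dialysed into 30 mM Tris, 150 mM NaCl, then with 1 mM DTT. Assayed with pNPP at Km (1 mM), 30°C, 0.15 M Bis-Tris pH 6.0, 1.0 mM DTT, 5% DMSO final. Compound (0.0128–1000 μM) was preincubated 10 min at RT, then reacted 20 min. NaOH quench, A405 with the no-enzyme blank subtracted, IC50 by the hyperbolic fit.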

[2] = molecular target: Dual specificity protein phosphatase 3 (Homo sapiens, UniProt P51452); assay: Inhibition of VHR
Sequence of Dual specificity protein phosphatase 3 (P51452 whole entry): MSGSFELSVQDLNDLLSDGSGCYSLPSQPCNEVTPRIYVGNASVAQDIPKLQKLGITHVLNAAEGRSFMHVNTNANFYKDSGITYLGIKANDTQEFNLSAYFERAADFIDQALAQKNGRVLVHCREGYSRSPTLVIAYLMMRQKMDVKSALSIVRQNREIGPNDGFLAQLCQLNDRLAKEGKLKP
In short: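 VHR was assayed with pNPP at its Km of 1.5 mM, at 30°C in 0.15 M Bis-Tris pH 6.0 (150 mM ionic strength, NaCl), 1.0 mM DTT, 5% DMSO final. Eight compound concentrations from 0.0128 to 1000 μM were preincubated 10 min at RT, then reacted 20 min. NaOH quench, read at 405 nm with the enzyme-free blank corrected. IC50 from Vi/V0 = IC50/(IC50+[I]).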

[3] = molecular target: T1, Tyrosine-protein phosphatase non-receptor type 7 (Homo sapiens, UniProt P35236); assay: Inhibition of HePTP
T1 sequence (P35236 whole entry): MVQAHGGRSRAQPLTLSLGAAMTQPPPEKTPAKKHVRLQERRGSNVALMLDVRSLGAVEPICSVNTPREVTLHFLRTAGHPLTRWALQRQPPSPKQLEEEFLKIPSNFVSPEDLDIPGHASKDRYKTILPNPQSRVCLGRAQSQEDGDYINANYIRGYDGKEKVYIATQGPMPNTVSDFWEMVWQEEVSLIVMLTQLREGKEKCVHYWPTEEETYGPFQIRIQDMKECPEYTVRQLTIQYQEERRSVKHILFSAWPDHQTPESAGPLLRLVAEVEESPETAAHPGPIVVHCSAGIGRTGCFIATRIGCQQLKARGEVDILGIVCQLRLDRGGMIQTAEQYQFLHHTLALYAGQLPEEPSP
In short: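 pNPP was held at its Km of 2.5 mM for HePTP. Assay at 30°C in 0.15 M Bis-Tris pH 6.0 (ionic strength 150 mM, NaCl), 1.0 mM DTT, 5% DMSO final. Compound (0.0128–1000 μM) and enzyme were preincubated 10 min at RT, then reacted 20 min with substrate. NaOH quench, A405 minus the no-enzyme blank. IC50 fit to Vi/V0 = IC50/(IC50+[I]).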

[4] = molecular target: T2, Tyrosine-protein phosphatase non-receptor type 1 (Homo sapiens, UniProt P18031); assay: Inhibition of PTP1B
T2 sequence (P18031 whole entry): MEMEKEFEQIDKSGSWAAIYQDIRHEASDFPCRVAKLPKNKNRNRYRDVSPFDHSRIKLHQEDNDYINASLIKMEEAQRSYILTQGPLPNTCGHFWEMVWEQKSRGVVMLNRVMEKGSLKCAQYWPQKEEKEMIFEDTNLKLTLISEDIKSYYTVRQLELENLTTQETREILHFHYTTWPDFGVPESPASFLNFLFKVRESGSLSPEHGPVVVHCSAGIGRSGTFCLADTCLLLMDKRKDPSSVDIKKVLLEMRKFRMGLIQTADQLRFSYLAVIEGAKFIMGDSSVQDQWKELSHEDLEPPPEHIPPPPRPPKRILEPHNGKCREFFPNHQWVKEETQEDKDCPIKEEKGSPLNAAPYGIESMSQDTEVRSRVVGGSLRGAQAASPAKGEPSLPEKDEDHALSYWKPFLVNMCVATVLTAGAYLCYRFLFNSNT
In short: (§1)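 Hydrolysis of pNPP at its Km (1 mM) was measured at 30°C in 0.15 M Bis-Tris pH 6.0, ionic strength 150 mM with NaCl, 1.0 mM DTT, 5% DMSO final. Enzyme and compound (0.0128–1000 μM, 5-fold steps) were preincubated 10 min at room temperature, then reacted 20 min. The reaction was quenched with 1 M NaOH and read at 405 nm, with the no-enzyme background subtracted. IC50 came from the fit Vi/V0 = IC50/(IC50+[I]).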

[5] = molecular target: T3, Receptor-type tyrosine-protein phosphatase C (Homo sapiens, UniProt P08575); assay: Inhibition of CD45; in short: as §1
T3 sequence (P08575 whole entry): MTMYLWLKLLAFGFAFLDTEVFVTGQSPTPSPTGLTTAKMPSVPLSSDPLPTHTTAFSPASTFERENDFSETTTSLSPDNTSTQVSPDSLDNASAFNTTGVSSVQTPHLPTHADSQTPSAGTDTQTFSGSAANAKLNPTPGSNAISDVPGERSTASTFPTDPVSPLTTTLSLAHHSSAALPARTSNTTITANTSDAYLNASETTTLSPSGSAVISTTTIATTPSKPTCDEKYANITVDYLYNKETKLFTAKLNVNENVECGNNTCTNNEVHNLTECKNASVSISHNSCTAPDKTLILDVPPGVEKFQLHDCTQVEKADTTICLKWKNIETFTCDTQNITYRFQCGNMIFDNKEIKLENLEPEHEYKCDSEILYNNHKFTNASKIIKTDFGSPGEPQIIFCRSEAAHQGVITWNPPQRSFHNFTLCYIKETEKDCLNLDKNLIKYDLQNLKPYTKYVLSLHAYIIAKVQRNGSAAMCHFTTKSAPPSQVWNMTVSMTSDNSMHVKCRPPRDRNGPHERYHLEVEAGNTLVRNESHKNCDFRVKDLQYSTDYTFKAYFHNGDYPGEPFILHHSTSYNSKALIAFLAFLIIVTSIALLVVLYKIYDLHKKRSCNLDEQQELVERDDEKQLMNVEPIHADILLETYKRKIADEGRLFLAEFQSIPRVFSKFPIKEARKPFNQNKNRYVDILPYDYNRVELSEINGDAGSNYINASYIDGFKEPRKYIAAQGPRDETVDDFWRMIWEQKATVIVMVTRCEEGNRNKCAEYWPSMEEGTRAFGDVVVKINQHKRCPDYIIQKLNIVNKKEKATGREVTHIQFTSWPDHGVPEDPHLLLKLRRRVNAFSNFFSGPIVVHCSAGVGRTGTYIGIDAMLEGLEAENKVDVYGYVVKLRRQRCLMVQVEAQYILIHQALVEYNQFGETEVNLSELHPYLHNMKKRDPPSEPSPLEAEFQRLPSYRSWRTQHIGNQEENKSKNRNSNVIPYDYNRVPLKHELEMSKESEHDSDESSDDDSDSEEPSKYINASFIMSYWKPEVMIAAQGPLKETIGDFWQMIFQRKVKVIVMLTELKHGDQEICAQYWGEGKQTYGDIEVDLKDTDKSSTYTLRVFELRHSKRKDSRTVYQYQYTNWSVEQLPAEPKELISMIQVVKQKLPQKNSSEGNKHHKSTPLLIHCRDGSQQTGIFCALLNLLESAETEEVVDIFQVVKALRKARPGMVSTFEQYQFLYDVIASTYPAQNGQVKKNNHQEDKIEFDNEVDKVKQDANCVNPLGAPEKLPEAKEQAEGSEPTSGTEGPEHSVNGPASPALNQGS

[6] = molecular target: T4, Tyrosine-protein phosphatase non-receptor type 2 (Homo sapiens, UniProt P17706); assay: Inhibition of TCPTP; in short: as §1
T4 sequence (P17706 whole entry): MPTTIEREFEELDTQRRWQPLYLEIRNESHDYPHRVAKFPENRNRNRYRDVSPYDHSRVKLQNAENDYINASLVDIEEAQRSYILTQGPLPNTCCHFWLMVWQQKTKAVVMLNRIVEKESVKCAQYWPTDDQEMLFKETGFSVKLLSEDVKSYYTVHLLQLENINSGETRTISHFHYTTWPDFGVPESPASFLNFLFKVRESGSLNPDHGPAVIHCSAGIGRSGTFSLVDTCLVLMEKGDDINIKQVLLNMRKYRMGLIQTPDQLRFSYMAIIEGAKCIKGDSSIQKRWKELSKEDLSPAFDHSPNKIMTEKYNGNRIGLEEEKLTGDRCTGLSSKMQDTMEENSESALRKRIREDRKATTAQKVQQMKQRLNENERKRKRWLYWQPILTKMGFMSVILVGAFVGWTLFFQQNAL

Row | SMILES | IC50 [1] | IC50 [2] | IC50 [3] | IC50 [4] | IC50 [5] | IC50 [6]
1 | CC1(C)CC(NC(=O)/C=C/c2ccc(-c3ccc(O)c(C(=O)O)c3)o2)CC(C)(C)N1[O] | 3 µM | 12 µM | 7.5 µM | 24 µM | 14 µM | 14 µM
2 | COC(=O)c1cc(-c2ccc(CNC3CC(C)(C)N([O])C(C)(C)C3)o2)ccc1O | > 1000 µM | 850 µM | > 1000 µM | > 1000 µM | > 1000 µM | > 1000 µM
3 | COC(=O)c1cc(NC(=O)CCCC(=O)NC2CC(C)(C)N([O])C(C)(C)C2)ccc1O | > 1000 µM | > 1000 µM | > 1000 µM | > 1000 µM | > 1000 µM | > 1000 µM
4 | CC1(C)CC(NC(=O)/C=C/c2ccc(-c3cccc([N+](=O)[O-])c3)o2)CC(C)(C)N1[O] | 46 µM | 200 µM | 211 µM | 1000 µM | > 1000 µM | 260 µM
5 | CC1(C)CC(NC(=O)/C=C/c2ccc(-c3ccc([N+](=O)[O-])cc3)o2)CC(C)(C)N1[O] | 47 µM | 1000 µM | > 1000 µM | > 1000 µM | > 1000 µM | > 1000 µM
6 | CC1(C)CC(NCc2ccc(-c3ccc(O)c(C(=O)O)c3)o2)CC(C)(C)N1[O] | 50 µM | 241 µM | > 1000 µM | > 1000 µM | > 1000 µM | 685 µM
7 | CC1(C)CC(NC(=O)CCCC(=O)Nc2ccc(O)c(C(=O)O)c2)CC(C)(C)N1[O] | 336 µM | 1000 µM | > 1000 µM | > 1000 µM | > 1000 µM | > 1000 µM
